Type in all cases: cell-based, HEK293
In assay [1] the target is T1, Melanocortin receptor 3 (Homo sapiens, UniProt P41968). The experiment in a line: Effective concentration against human melanocortin receptor-3 expressed in 293 HEK cells. In short, it runs like this: (§1)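 LacZ reporter-gene activation assay in HEK293 cells expressing human MC3, human MC4 or mouse MC5 receptor. Dose-response curves run up to 30 µM. EC50 reported as -log(EC50) (M) with 95% confidence ranges. Incomplete or absent curves at 30 µM were not assigned values.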
T1 sequence (P41968 whole entry): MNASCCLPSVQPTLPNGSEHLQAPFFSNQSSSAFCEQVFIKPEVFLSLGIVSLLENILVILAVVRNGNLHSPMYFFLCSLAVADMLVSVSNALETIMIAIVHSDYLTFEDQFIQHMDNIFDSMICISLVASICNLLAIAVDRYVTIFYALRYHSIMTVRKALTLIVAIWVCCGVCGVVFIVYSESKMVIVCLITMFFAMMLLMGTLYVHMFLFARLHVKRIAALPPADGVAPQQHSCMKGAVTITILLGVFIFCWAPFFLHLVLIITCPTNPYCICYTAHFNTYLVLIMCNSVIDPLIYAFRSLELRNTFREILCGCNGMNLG

The target of assay [2] is T2, Melanocortin receptor 5 (Mus musculus, UniProt P41149). Put plainly: Effective concentration against mouse melanocortin receptor-5 expressed in 293 HEK cells. In short, it runs like this: as §1
T2 sequence (P41149 whole entry): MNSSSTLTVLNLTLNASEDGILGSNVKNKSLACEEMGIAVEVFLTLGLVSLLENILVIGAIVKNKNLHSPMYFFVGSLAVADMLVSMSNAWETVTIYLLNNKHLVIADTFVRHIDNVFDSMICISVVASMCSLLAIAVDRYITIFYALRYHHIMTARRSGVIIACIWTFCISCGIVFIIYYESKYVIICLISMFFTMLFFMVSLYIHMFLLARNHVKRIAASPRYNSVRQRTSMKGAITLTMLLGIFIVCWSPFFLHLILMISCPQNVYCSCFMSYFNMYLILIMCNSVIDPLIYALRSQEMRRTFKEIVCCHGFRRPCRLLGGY
Assay [3] deals with T3, Melanocortin receptor 4 (Homo sapiens, UniProt P32245). Put plainly: Effective concentration against human melanocortin receptor-4 expressed in 293 HEK cells. The procedure, abridged: as §1
T3 sequence (P32245 whole entry): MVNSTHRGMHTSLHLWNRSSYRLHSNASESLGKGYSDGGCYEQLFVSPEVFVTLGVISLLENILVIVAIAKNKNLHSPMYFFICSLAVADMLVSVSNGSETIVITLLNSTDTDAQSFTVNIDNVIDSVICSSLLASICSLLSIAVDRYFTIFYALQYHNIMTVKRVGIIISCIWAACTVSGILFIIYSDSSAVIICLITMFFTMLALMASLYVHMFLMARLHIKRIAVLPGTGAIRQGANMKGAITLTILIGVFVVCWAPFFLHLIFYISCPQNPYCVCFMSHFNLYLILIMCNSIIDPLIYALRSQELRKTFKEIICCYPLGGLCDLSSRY
The target of assay [4] is T1, Melanocortin receptor 3. The experiment in a line: Displacement of [125I]NDP-MSH from human melanocortin receptor-3 expressed in 293 HEK cells. The procedure, abridged:
(§2)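 Radioligand competition with [125I]-NDP-MSH on HEK293 cells expressing human MC3, human MC4 or mouse MC5 receptor. Ligands up to 30 µM. IC50 reported as -log(IC50) (M) with 95% confidence ranges. Ligands without activation activity were tested only at a single 30 µM concentration.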
(In a radioligand displacement assay an active substance lowers the binding of a labelled ligand.)

In assay [5] the target is T2, Melanocortin receptor 5. The experiment in a line: Displacement of [125I]NDP-MSH from mouse melanocortin receptor-5 expressed in 293 HEK cells. The procedure, abridged:
as §2

Assay [6] addresses T3, Melanocortin receptor 4. The experiment in a line: Displacement of [125I]NDP-MSH from human melanocortin receptor-4 expressed in 293 HEK cells. In short, it runs like this:
as §2

The values that follow come from ChEMBL document CHEMBL1144399, “Peptoid-peptide hybrids as potent novel melanocortin receptor ligands” (J Med Chem, 2005).

Structures are written as SMILES.

Broadly, the EC50 is the concentration giving half of the maximal effect. A lower EC50 goes with a more potent agent. In general, IC50 refers to the concentration at which inhibition is half-maximal. Higher therefore signals lower potency. For the compound `CCCC[C@H](NC(C)=O)C(=O)NCC(=O)N[C@@H](CCCCN)C(=O)N[C@H](Cc1ccccc1)C(=O)N(CCCCNC(=N)N)CC(=O)N(CCc1c[nH]c2ccccc12)CC(=O)NCC(N)=O`, the EC50 is 501 nM at Melanocortin receptor 3 [1], 12.6 nM at Melanocortin receptor 5 [2] and 251 nM on Melanocortin receptor 4 [3]. For the same compound, the values for the half-inhibitory concentration (IC50) on Melanocortin receptor 3 [4], at Melanocortin receptor 5 [5] and at Melanocortin receptor 4 [6] were 631 nM, 501 nM and 158 nM, respectively.
Take `CCCC[C@H](NC(C)=O)C(=O)NCC(=O)N[C@@H](CCCCN)C(=O)N[C@H](Cc1ccccc1)C(=O)N(CCCNC(=N)N)CC(=O)N(CC(=O)NCC(N)=O)Cc1c[nH]c2ccccc12`: the 50% effective concentration (EC50) is 631 nM at Melanocortin receptor 3 [1], 100 nM on Melanocortin receptor 5 [2] and 158 nM on Melanocortin receptor 4 [3]. In addition, the IC50 on Melanocortin receptor 3 [4] is 5010 nM; on Melanocortin receptor 5 [5], 2000 nM; at Melanocortin receptor 4 [6], 316 nM.
With `CCCC[C@H](NC(C)=O)C(=O)NCC(=O)N(CCCCN)CC(=O)NC(Cc1ccccc1)C(=O)N(CCCNC(=N)N)CC(=O)N(CCc1c[nH]c2ccccc12)CC(=O)NCC(N)=O` (single isomer, unassigned), the EC50 was 3980 nM on Melanocortin receptor 3 [1], 1000 nM on Melanocortin receptor 5 [2] and 398 nM at Melanocortin receptor 4 [3]. Further, the IC50 at Melanocortin receptor 3 [4] was 3980 nM; on Melanocortin receptor 5 [5], 1580 nM; on Melanocortin receptor 4 [6] it was 501 nM.
